Type in all cases: functional
The test system of experiment [1] is Plasmodium berghei. The experiment can be described thus: Antiparasitic activity as reduced parasitaemia after 36 hrs against Plasmodium berghei ANKA infected Swiss mice (Mus musculus) at 30 mg/kg intraperitoneal dosed 64 hrs post infection. An outline of the steps:
(§1)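 Male Swiss mice were infected i.p. with 10^7 P. berghei ANKA-parasitized erythrocytes. At 64 h (3-5% parasitemia) they received a single i.p. dose of piperaquine phosphate suspension: 300, 900 or 2,700 μg in 100 μl (about 10, 30, 90 mg/kg). Parasitemia came from May-Grünwald Giemsa tail-blood thin films, counting 30-100 fields (detection limit about 0.002%). Groups had 13-14 mice; controls had 8.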

Experiment [2] deals with Plasmodium berghei. Nature of the experiment: Antiparasitic activity as parasitaemia against Plasmodium berghei ANKA infected Swiss mice (Mus musculus) at 30 mg/kg intraperitoneal dose 64 hrs post infection. An outline of the steps:
as §1

The test system of experiment [3] is Plasmodium berghei. Nature of the experiment: Antiparasitic activity as parasitaemia after 4 days against Plasmodium berghei ANKA infected Swiss mice (Mus musculus) at 90 mg/kg intraperitoneal dose. Put shortly: as §1
For experiment [4], the system named is Plasmodium berghei. Nature of the experiment: Antiparasitic activity as parasitaemia at day 60 against Plasmodium berghei ANKA infected Swiss mice (Mus musculus) at 90 mg/kg intraperitoneal dose 64 hrs post infection. Put shortly: as §1
The test system of experiment [5] is Plasmodium berghei. The experiment can be described thus: Antiparasitic activity as parasitaemia at day 16 against Plasmodium berghei ANKA infected Swiss mice (Mus musculus) at 90 mg/kg intraperitoneal dose 64 hrs post infection. Put shortly: as §1
The subject of experiment [6] is Plasmodium berghei. Nature of the experiment: Antiparasitic activity as peripheral parasitaemia 2 weeks after day 60 reinfection against Plasmodium berghei ANKA infected Swiss mice (Mus musculus) at 90 mg/kg intraperitoneal dose 64 hrs post infection. Put shortly:
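Swiss mice given a single i.p. 90 mg/kg piperaquine phosphate 64 h after P. berghei ANKA infection were reinoculated i.p. with 10^7 parasitized erythrocytes on day 60. Age-matched previously uninfected mice (untreated, vehicle, or drug on day 0) were inoculated alongside. Parasitemia was read daily from Giemsa-stained tail-blood films for 2 weeks.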

Experiment [7] has as its system Plasmodium berghei. The experiment can be described thus: Antiparasitic activity as median survival time after 30 days against Plasmodium berghei ANKA infected Swiss mice (Mus musculus) at 30 mg/kg intraperitoneal dose 64 hrs post infection. Put shortly:
(§2)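 Male Swiss mice (5–6 weeks) inoculated i.p. with 10^7 P. berghei ANKA-parasitized erythrocytes. At 64 h (3–5% parasitemia), each received a single i.p. 100 μl PQP suspension in 50% glycerol, 30% phosphate buffer (pH 7.1) and 20% polysorbate 80. Parasitemia was followed on tail-vein Giemsa smears. Mice were euthanized at >40% parasitemia or >10% weight loss within 24 h. Groups of 14 treated, 8 controls.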

For experiment [8], the system named is Plasmodium berghei. Nature of the experiment: Antiparasitic activity as reduced parasitaemia after 36 hrs against Plasmodium berghei ANKA infected Swiss mice (Mus musculus) at 10 mg/kg intraperitoneal dosed 64 hrs post infection. An outline of the steps: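 Male Swiss mice (5–6 weeks) infected i.p. with 10^7 P. berghei ANKA-parasitized erythrocytes from BALB/c donor blood diluted in citrate-phosphate-dextrose. Single i.p. dose given at 64 h, suspended in 50% glycerol/30% phosphate buffer pH 7.1/20% polysorbate 80, 100 µl. n = 14; vehicle controls n = 8. Parasitemia counted on methanol-fixed, May-Grünwald Giemsa tail-vein smears, expressed as fold decline from predose level.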

The subject of experiment [9] is Plasmodium berghei. Nature of the experiment: Antiparasitic activity as reduced parasitaemia at day 22-30 against Plasmodium berghei ANKA infected Swiss mice (Mus musculus) at 30 mg/kg intraperitoneal dose 64 hrs post infection. More on the design: scale not given: the % may be the effect or the level left. An outline of the steps: as §1
Experiment [10] relates to Plasmodium berghei. Nature of the experiment: Antiparasitic activity as mean parasitaemia after 22 days against Plasmodium berghei ANKA infected Swiss mice (Mus musculus) at 30 mg/kg intraperitoneal dose 64 hrs post infection. Put shortly:
as §1

The subject of experiment [11] is Plasmodium berghei. Nature of the experiment: Antiparasitic activity as median survival time against Plasmodium berghei ANKA infected Swiss mice (Mus musculus) at 10 mg/kg intraperitoneal dose 64 hrs post infection. Put shortly: as §2
The test system of experiment [12] is Plasmodium berghei. The experiment can be described thus: Antiparasitic activity as parasitaemia against Plasmodium berghei ANKA infected Swiss mice (Mus musculus) at 10 mg/kg intraperitoneal dose 64 hrs post infection. Put shortly:
as §1

Structures are written as SMILES.

Regarding `C[C@H]1[C@@H](O)O[C@@H]2O[C@@]3(C)CC[C@H]4[C@H](C)CC[C@@H]1[C@@]24OO3` [ARTENIMOL], in the experiment with Plasmodium berghei [1], the “fold change (FC)” value is reported as 11.9. The Activity in the experiment on Plasmodium berghei [2] turned out to be 4.6%.

Take `Clc1ccc2c(N3CCN(CCCN4CCN(c5ccnc6cc(Cl)ccc56)CC4)CC3)ccnc2c1.O=P(O)(O)O` [PIPERAQUINE PHOSPHATE]: the Activity in the experiment on Plasmodium berghei [3] was greater than 10%; in the experiment with Plasmodium berghei [4], less than 0.1%; with Plasmodium berghei [5], 1.8%; in the experiment on Plasmodium berghei [6], less than 1%; in the experiment on Plasmodium berghei [7], 54 days; in the experiment on Plasmodium berghei [9] it was 0.1%. The Activity with Plasmodium berghei [10] was 11%; in the experiment on Plasmodium berghei [11], 10 days; in the experiment on Plasmodium berghei [12] it was 1.5%. For the same molecule, the “fold change (FC)” value with Plasmodium berghei [8] came out at 12.8.

(Values after ChEMBL document CHEMBL1152467, “Pharmacokinetics and pharmacodynamics of piperaquine in a murine malaria model” (Antimicrob Agents Chemother, 2008).)
